# According to ChEMBL document CHEMBL1177688, “Synthesis of novel pyrazolic analogues of chalcones and their 3-aryl-4-(3-aryl-4,5-dihydro-1H-pyrazol-5-yl)-1-phenyl-1H-pyrazole derivatives as potential antitumor agents” (2010):
# What was measured:
# Assay type in all cases: functional
# [1] = tested on: OVCAR-5; experiment: Antiproliferative activity against human OVCAR5 cells after 48 hrs by SRB assay; details: OVCAR-5, 48 h
# How it was run: (§1)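 NCI 60-cell-line human tumour panel, secondary five-dose screen. Compounds tested at 100, 10, 1.0, 0.1 and 0.01 µM with 48 h continuous exposure. Cell growth was estimated by sulforhodamine B protein staining. GI50 is the concentration giving a 50% reduction in net protein increase relative to untreated control cells over the incubation. TGI and LC50 were also derived.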
# [2] = tested on: CAKI-1; experiment: Antiproliferative activity against human Caki1 cells after 48 hrs by SRB assay; details: CAKI-1, 48 h
# How it was run: (§2)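 NCI 60-cell human tumour line panel. Continuous 48 h drug exposure at five concentrations (100, 10, 1.0, 0.1, 0.01 µM). Cell growth estimated by sulforhodamine B protein staining. GI50 = concentration giving 50% reduction in net protein increase versus control cells over the incubation. LC50 = molar concentration killing 50% of cells.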
# [3] = tested on: EKVX; experiment: Antiproliferative activity against human EKVX cells after 48 hrs by SRB assay; how it was run: as §1
# [4] = tested on: HCC 2998; experiment: Antiproliferative activity against human HCC2998 cells after 48 hrs by SRB assay; details: HCC 2998, 48 h; how it was run: as §1
# [5] = tested on: MCF7; experiment: Antiproliferative activity against human MCF7 cells after 48 hrs by SRB assay; details: MCF7, 48 h, read-out: LC50 (the source's name); how it was run: as §1
# [6] = tested on: MDA-MB-231; experiment: Antiproliferative activity against human MDA-MB-231 cells after 48 hrs by SRB assay; details: MDA-MB-231, 48 h; how it was run: as §2
# [7] = tested on: UACC-62; experiment: Antiproliferative activity against human UACC62 cells after 48 hrs by SRB assay; details: UACC-62, 48 h; how it was run: as §1
# [8] = tested on: BT-549; experiment: Antiproliferative activity against human BT549 cells after 48 hrs by SRB assay; details: BT-549, 48 h; how it was run: as §1
# [9] = tested on: DU-145; experiment: Antiproliferative activity against human DU145 cells after 48 hrs by SRB assay; details: DU-145, 48 h, read-out: LC50 (the source's name); how it was run: as §1
# [10] = tested on: SF-268; experiment: Antiproliferative activity against human SF268 cells after 48 hrs by SRB assay; details: SF-268, 48 h; how it was run: as §1
# [11] = tested on: U-251; experiment: Antiproliferative activity against human U251 cells after 48 hrs by SRB assay; details: U-251, 48 h; how it was run: as §2
# [12] = tested on: SR; experiment: Antiproliferative activity against human SR cells after 48 hrs by SRB assay; how it was run: as §1
# [13] = tested on: MDA-MB-468; experiment: Antiproliferative activity against human MDA-MB-468 cells after 48 hrs by SRB assay; details: MDA-MB-468, 48 h; how it was run: as §1
# [14] = tested on: SK-OV-3; experiment: Antiproliferative activity against human SKOV3 cells after 48 hrs by SRB assay; details: SK-OV-3, 48 h; how it was run: as §1
# [15] = tested on: RXF 393; experiment: Antiproliferative activity against human RXF393 cells after 48 hrs by SRB assay; details: RXF 393, 48 h; how it was run: as §2
# [16] = tested on: SF-295; experiment: Antiproliferative activity against human SF295 cells after 48 hrs by SRB assay; details: SF-295, 48 h; how it was run: as §1
# [17] = tested on: NCI-H226; experiment: Antiproliferative activity against human NCI-H226 cells after 48 hrs by SRB assay; details: NCI-H226, 48 h; how it was run: as §1
# [18] = tested on: KM12; experiment: Antiproliferative activity against human KM12 cells after 48 hrs by SRB assay; details: KM12, 48 h, read-out: LC50 (the source's name); how it was run: as §1
# [19] = tested on: COLO 205; experiment: Antiproliferative activity against human COLO205 cells after 48 hrs by SRB assay; details: COLO 205, 48 h; how it was run: as §2
# [20] = tested on: SK-MEL-2; experiment: Antiproliferative activity against human SK-MEL-2 cells after 48 hrs by SRB assay; details: SK-MEL-2, 48 h; how it was run: as §1
# [21] = tested on: M14; experiment: Antiproliferative activity against human M14 cells after 48 hrs by SRB assay; details: M14, 48 h, read-out: LC50 (the source's name); how it was run: as §1
# [22] = tested on: UO-31; experiment: Antiproliferative activity against human UO31 cells after 48 hrs by SRB assay; details: UO-31, 48 h; how it was run: as §1
# [23] = tested on: NCI-H23; experiment: Antiproliferative activity against human NCI-H23 cells after 48 hrs by SRB assay; details: NCI-H23, 48 h; how it was run: as §2
# [24] = tested on: SF-539; experiment: Antiproliferative activity against human SF539 cells after 48 hrs by SRB assay; details: SF-539, 48 h; how it was run: as §2
# [25] = tested on: T47D; experiment: Antiproliferative activity against human T47D cells after 48 hrs by SRB assay; how it was run: as §2
# [26] = Antiproliferative activity against human […] cells after 48 hrs by SRB assay; how it was run: as §1
# [27] = tested on: NCI-H322M; experiment: Antiproliferative activity against human NCI-H322M cells after 48 hrs by SRB assay; details: read-out: LC50 (the source's name); how it was run: as §1
# [28] = tested on: NCI-H522; experiment: Antiproliferative activity against human NCI-H522 cells after 48 hrs by SRB assay; details: NCI-H522, 48 h; how it was run: as §1
# [29] = tested on: LOX IMVI; experiment: Antiproliferative activity against human LOXIMVI cells after 48 hrs by SRB assay; details: read-out: LC50 (the source's name); how it was run: as §1
# [30] = tested on: IGROV-1; experiment: Antiproliferative activity against human IGROV1 cells after 48 hrs by SRB assay; details: IGROV-1, 48 h; how it was run: as §1
# [31] = tested on: SK-MEL-28; experiment: Antiproliferative activity against human SK-MEL-28 cells after 48 hrs by SRB assay; details: SK-MEL-28, 48 h, read-out: LC50 (the source's name); how it was run: as §1
# [32] = tested on: SK-MEL-5; experiment: Antiproliferative activity against human SK-MEL-5 cells after 48 hrs by SRB assay; details: SK-MEL-5, 48 h; how it was run: as §2
# [33] = tested on: A498; experiment: Antiproliferative activity against human A498 cells after 48 hrs by SRB assay; details: A498, 48 h; how it was run: as §1
# [34] = tested on: SNB-75; experiment: Antiproliferative activity against human SNB75 cells after 48 hrs by SRB assay; details: SNB-75, 48 h; how it was run: as §1
# [35] = tested on: SNB-19; experiment: Antiproliferative activity against human SNB19 cells after 48 hrs by SRB assay; details: SNB-19, 48 h; how it was run: as §1
# [36] = tested on: HOP-92; experiment: Antiproliferative activity against human HOP92 cells after 48 hrs by SRB assay; details: HOP-92, 48 h, read-out: LC50 (the source's name); how it was run: as §1
# [37] = tested on: NCI-H460; experiment: Antiproliferative activity against human NCI-H460 cells after 48 hrs by SRB assay; details: NCI-H460, 48 h, read-out: LC50 (the source's name); how it was run: as §1
# [38] = tested on: HCT-116; experiment: Antiproliferative activity against human HCT116 cells after 48 hrs by SRB assay; details: HCT-116, 48 h; how it was run: as §2
# [39] = read-out: LC50 (the source's name)
smiles,measurement,setting,value
O=C(/C=C/c1cn(-c2ccccc2)nc1-c1ccc([N+](=O)[O-])cc1)c1ccc(Cl)cc1,GI50,[1],> 100 µM
same,CC50,[1]; [39],> 100 µM
same,GI50,[2],4.56 µM
same,CC50,[2]; [39],> 100 µM
same,GI50,[3],4.97 µM
same,CC50,[3]; [39],> 100 µM
same,GI50,[4],> 100 µM
same,CC50,[4]; [39],> 100 µM
same,CC50,[5],> 100 µM
same,GI50,[6],2.45 µM
same,CC50,[6]; [39],> 100 µM
same,GI50,[7],11.4 µM
same,CC50,[7]; [39],> 100 µM
same,GI50,[8],2.25 µM
same,CC50,[8]; [39],> 100 µM
same,CC50,[9],> 100 µM
same,GI50,[10],3.12 µM
same,LC50,[10],> 100 µM
same,GI50,[11],2.09 µM
same,CC50,[11]; [39],> 100 µM
same,GI50,[12],2.76 µM
same,LC50 (50% net cell kill),[12],> 100 µM
same,GI50,[13],2.91 µM
same,CC50,[13]; [39],> 100 µM
same,GI50,[14],12.5 µM
same,CC50,[14]; [39],> 100 µM
same,GI50,[15],2.08 µM
same,CC50,[15]; [39],9.87 µM
same,GI50,[16],2.32 µM
same,CC50,[16]; [39],74.1 µM
same,GI50,[17],3.77 µM
same,CC50,[17]; [39],> 100 µM
same,CC50,[18],> 100 µM
same,GI50,[19],2.09 µM
same,GI50,[20],6.99 µM
same,CC50,[20]; [39],57.9 µM
same,CC50,[21],> 100 µM
same,GI50,[22],0.1 µM
same,CC50,[22]; [39],> 100 µM
same,GI50,[23],4.99 µM
same,CC50,[23]; [39],> 100 µM
same,GI50,[24],3.95 µM
same,CC50,[24]; [39],> 100 µM
same,GI50,[25],1.12 µM
same,CC50,[25]; [39],> 100 µM
same,GI50,[26],1.86 µM
same,LC50 (50% lethal concentration),[26],> 100 µM
same,CC50,[27],> 100 µM
same,GI50,[28],6.41 µM
same,LC50 (concentration killing 50% of tumour cells),[28],> 100 µM
same,CC50,[29],> 100 µM
same,GI50,[30],3.54 µM
same,CC50,[30]; [39],> 100 µM
same,CC50,[31],> 100 µM
same,GI50,[32],> 100 µM
same,CC50,[32]; [39],> 100 µM
same,GI50,[33],3.14 µM
same,CC50,[33]; [39],> 100 µM
same,GI50,[34],1.55 µM
same,LC50 (50% lethal concentration),[34],24 µM
same,GI50,[35],4.9 µM
same,CC50,[35]; [39],> 100 µM
same,CC50,[36],> 100 µM
same,CC50,[37],> 100 µM
same,GI50,[38],2.75 µM
same,CC50,[38]; [39],> 100 µM
